Experimental data taken from ChEMBL document CHEMBL4364260, “Discovery of Ziresovir as a Potent, Selective, and Orally Bioavailable Respiratory Syncytial Virus Fusion Protein Inhibitor” (J Med Chem, 2019).

What was measured:
[1] = Cytotoxicity against human Hep2 cells assessed as reduction in cell viability after 5 days by CCK-8 assay; type: cell-based; conditions: HEp-2 cells
Procedure, shortened: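 Uninfected HEp-2 cells (6000/well) were incubated 5 days with serially diluted compound. Viability was read by CCK-8, and CC50 is the concentration toxic to 50% of cells.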

[2] = Antiviral activity against Human respiratory syncytial virus A strain Long infected in human Hep2 cells assessed as reduction in virus induced cytopathic effect in presence of 10% FBS after 5 days by CCK-8 assay; type: functional, cell-based; conditions: HEp-2, 120 h
Procedure, shortened: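 HEp-2 cells seeded at 6000/well and infected the next day at MOI 0.02, a dose that gives about 90% CPE by day 5. Serial compound dilutions were present throughout, in standard medium with 10% FBS. Viability was read by CCK-8 at day 5, and EC50 is the concentration that cuts CPE by 50%.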

[3] = Therapeutic index, ratio of CC50 of human Hep2 cells to EC50 for antiviral activity against human respiratory syncytial virus long strain infected in human Hep2 cells after 5 days by CCK-8 assay; type: toxicity, cell-based; conditions: HEp-2 cells, read-out: Ratio CC50/EC50
Procedure, shortened: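 TI is CC50 over EC50. CC50 comes from uninfected HEp-2 cells; EC50 from 50% reduction of RSV Long CPE in HEp-2 cells (MOI 0.02, 5 days). Both were read by CCK-8 viability.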

[4] = AUC (0 to 24 hrs) in Wistar-Han rat at 10 mg/kg, po administered as single dose via gavage and measured up to 24 hrs by LC/MS/MS analysis; type: ADME, organism-based; parameters: dose 10 mg/kg, time < 24 hr, route oral; conditions: in vivo
Procedure, shortened: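 Single-dose PK in male Wistar-Han rats at 2 mg/kg iv or 10 mg/kg po, as a solution in 5% DMSO, 40% PEG400 and 55% 0.9% sodium chloride.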

[5] = Plasma clearance in Wistar-Han rat at 2 mg/kg, iv or 10 mg/kg, po administered as single dose via gavage and measured up to 24 hrs by LC/MS/MS analysis; type: ADME, organism-based
Procedure, shortened: (§1)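 Male Wistar-Han rats, single dose, 2 mg/kg iv and 10 mg/kg po, run by standard procedures.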

[6] = Half-life in Wistar-Han rat at 2 mg/kg, iv administered as single dose and measured up to 24 hrs by LC/MS/MS analysis; type: ADME, organism-based; conditions: in vivo; procedure, shortened: as §1
[7] = Volume of distribution at steady state in Wistar-Han rat at 2 mg/kg, iv or 10 mg/kg, po administered as single dose via gavage and measured up to 24 hrs by LC/MS/MS analysis; type: ADME, organism-based; conditions: in vivo, read-out: Vdss; procedure, shortened: as §1
[8] = Oral bioavailability in Wistar-Han rat at 10 mg/kg administered as single dose via gavage and measured up to 24 hrs by LC/MS/MS analysis; type: ADME, organism-based; conditions: in vivo; procedure, shortened: as §1

For `CC(C)(O)c1ccc2nc(N3CCS(=O)(=O)c4ccccc4C3)cc(NCC3(N)COC3)c2c1`, the CC50 at 120 h [1] was > 100000 nM, the EC50 [2] was > 100000 nM and the selectivity ratio at 120 h [3] was < 1.

Molecule `Cc1ccc2nc(N3CCS(=O)(=O)c4ccccc4C3)cc(NCC3(N)COC3)c2c1F` has a CC50 at 120 h [1] of 93000 nM, an EC50 [2] of 23 nM and a selectivity ratio at 120 h [3] of 4040.

With `NC1(CNc2cc(N3CCS(=O)(=O)c4ccccc4C3)nc3ccc(CO)cc23)COC1` the CC50 at 120 h [1] was > 100000 nM, the EC50 [2] was 2 nM and the selectivity ratio at 120 h [3] was > 50000.

In the case of `Cc1ccc2cc(N3CCS(=O)(=O)c4ccccc4C3)nc(NCC3(N)COC3)c2c1`, the CC50 at 120 h [1] is reported as 81000 nM, the EC50 [2] is reported as 220 nM and the selectivity ratio at 120 h [3] is reported as 370.

With `Cc1ccc2nc(N3CCS(=O)(=O)c4ccccc4C3)nc(NCC3(N)CCC3)c2c1` the CC50 at 120 h [1] was 21000 nM, the EC50 [2] was 100 nM and the selectivity ratio at 120 h [3] was 210.

In the case of `Cc1ccc2nc(N3CCS(=O)(=O)c4ccc(O)cc4C3)cc(NCC3(N)COC3)c2c1`, the CC50 at 120 h [1] is reported as > 100000 nM, the EC50 [2] is reported as 0.8 nM and the selectivity ratio at 120 h [3] is reported as > 125000.

`COc1ccc2c(c1)S(=O)(=O)CCN(c1cc(NCC3(N)COC3)c3cc(C)ccc3n1)C2` gave a CC50 at 120 h [1] of 92000 nM, an EC50 [2] of 1 nM and a selectivity ratio at 120 h [3] of 92000.

Work on `Cc1ccc2nc(N3CCS(=O)(=O)c4c(F)cccc4C3)cc(NCC3(N)COC3)c2c1` yielded a CC50 at 120 h [1] of 35000 nM, an EC50 [2] of 3 nM and a selectivity ratio at 120 h [3] of 11700.

In the case of `Cc1ccc2nc(N3CCS(=O)(=O)c4ccccc4C3)cc(NCC3(N)COC3)c2c1`, the CC50 at 120 h [1] is reported as > 100000 nM, the EC50 [2] is reported as 2 nM and the selectivity ratio at 120 h [3] is reported as > 50000. The AUC(0-t) at 24 h [4] was 442 ng·h/mL, the clearance [5] was 51 mL/min/kg and the half-life [6] was 1.7 h. For the same molecule, the Vd [7] was 4.1 L/kg and the bioavailability [8] was 13%.

With `COc1ccc2c(c1)S(=O)(=O)CCN(c1cc(NCC3(N)COC3)c3ccccc3n1)C2` the CC50 at 120 h [1] was > 100000 nM, the EC50 [2] was 8 nM and the selectivity ratio at 120 h [3] was > 12500.

`NC1(CNc2cc(N3CCS(=O)(=O)c4ccccc4C3)nc3ccc(Cl)cc23)COC1` showed a CC50 at 120 h [1] of 87000 nM, an EC50 [2] of 34 nM and a selectivity ratio at 120 h [3] of 2560.

`Cc1ccc2nc(N3CCS(=O)(=O)c4ccccc4C3)nc(NCC3(N)CC3)c2c1` showed a CC50 at 120 h [1] of 13000 nM, an EC50 [2] of 4 nM and a selectivity ratio at 120 h [3] of 3250.

`NC1(CNc2cc(N3CCS(=O)(=O)c4ccccc4C3)nc3ccncc23)COC1` gave a CC50 at 120 h [1] of 99000 nM, an EC50 [2] of 12 nM and a selectivity ratio at 120 h [3] of 8250.

Work on `Cc1ccc2nc(N3CCS(=O)(=O)c4cc(F)ccc4C3)cc(NCC3(N)COC3)c2c1` yielded a CC50 at 120 h [1] of 79000 nM, an EC50 [2] of 10 nM and a selectivity ratio at 120 h [3] of 7900.

In the case of `NC1(CNc2nc(N3CCS(=O)(=O)c4ccccc4C3)nc3ccccc23)COC1`, the CC50 at 120 h [1] is reported as > 100000 nM, the EC50 [2] is reported as 20 nM and the selectivity ratio at 120 h [3] is reported as > 5000.

Work on `COc1ccc2c(c1)CN(c1cc(NCC3(N)COC3)c3cc(C)ccc3n1)CCS2(=O)=O` yielded a CC50 at 120 h [1] of 90000 nM, an EC50 [2] of 3 nM and a selectivity ratio at 120 h [3] of 30000.

In the case of `Cc1ccc2c(c1)S(=O)(=O)CCN(c1cc(NCC3(N)COC3)c3ccccc3n1)C2`, the CC50 at 120 h [1] is reported as 95000 nM, the EC50 [2] is reported as 74 nM and the selectivity ratio at 120 h [3] is reported as 1280.

With `Cc1cc2c(NCC3(N)COC3)cc(N3CCS(=O)(=O)c4ccccc4C3)nc2cc1F` the CC50 at 120 h [1] was 64000 nM, the EC50 [2] was 21 nM and the selectivity ratio at 120 h [3] was 3050.

In the case of `Cc1cc2c(NCC3(N)COC3)cc(N3CCS(=O)(=O)c4ccccc4C3)nc2c(F)c1F`, the CC50 at 120 h [1] is reported as 53000 nM, the EC50 [2] is reported as 510 nM and the selectivity ratio at 120 h [3] is reported as 104.

Molecule `Cc1ccc2nc(N3CCS(=O)(=O)c4cc(Cl)ccc4C3)cc(NCC3(N)COC3)c2c1` has a CC50 at 120 h [1] of 15000 nM, an EC50 [2] of 27 nM and a selectivity ratio at 120 h [3] of 560.

Work on `Cc1ccc2c(c1)S(=O)(=O)CCN(c1cc(NCC3(N)COC3)c3cc(C)ccc3n1)C2` yielded a CC50 at 120 h [1] of 91000 nM, an EC50 [2] of 5 nM and a selectivity ratio at 120 h [3] of 18200.

For `Cc1ccc2nc(N3CCS(=O)(=O)c4ccccc4C3)nc(NCC(C)(C)N)c2c1`, the CC50 at 120 h [1] was 20000 nM, the EC50 [2] was 16 nM and the selectivity ratio at 120 h [3] was 1250.

In the case of `COc1cccc2c1S(=O)(=O)CCN(c1cc(NCC3(N)COC3)c3cc(C)ccc3n1)C2`, the CC50 at 120 h [1] is reported as > 100000 nM, the EC50 [2] is reported as 350 nM and the selectivity ratio at 120 h [3] is reported as > 286.

`Cc1ccc2nc(N3CCS(=O)(=O)c4ccc(F)cc4C3)cc(NCC3(N)COC3)c2c1` showed a CC50 at 120 h [1] of 93000 nM, an EC50 [2] of 72 nM and a selectivity ratio at 120 h [3] of 1290.

For `NC1(CNc2cc(N3CCS(=O)(=O)c4ccccc4C3)cc3ccccc23)COC1`, the CC50 at 120 h [1] was 71000 nM, the EC50 [2] was > 31600 nM and the selectivity ratio at 120 h [3] was < 2.
